Article PMC7564034 (Acta Pharmaceutica Sinica. B, 2019)
Read-outs that look alike come from different tables or passages of the source.

What was measured:
LoVo xenografts = assay: Xenograft tumor growth, SMI or Rd combined with 5FU, 20-day treatment; assay type: in vivo, Balb/c mice; settings: compared to vehicle + saline; SMI 10 mL/kg/day, Rd 5 mg/kg/day, 5FU 15 mg/kg/3 days i.p., 20 days
Outline: (§1)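 LoVo-xenograft mice with all tumors above 50 mm3 were dosed i.p. for 20 days: 10 mL/kg/day, 5 mg/kg/day, and/or 5FU 15 mg/kg every 3 days. Body weight and tumor axes were recorded daily; tumor volume = 1/2 × a × b². Tumors were resected after treatment. Weight change was read after 17 days; mean ± SEM.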

[1] = system: LoVo colon cancer xenograft; assay: Xenograft tumor growth, SMI combined with 5FU, 14-day treatment; assay type: in vivo, Balb/c nude mice; settings: compared to vehicle treated group; SMI 10 mL/kg/day, 5FU 15 mg/kg/3 days i.p., 14 days
[2] = Mice body weight in the 5FU combination study; assay type: in vivo, Balb/c mice harboring LoVo xenografts; settings: 5FU 15 mg/kg/3 days i.p.; 17-day treatment
Outline: as §1

[3] = assay type: in vivo, mice harboring xenograft tumors; settings: after intraperitoneal injection of Rb1, Rc, or Rd; data not shown
[4] = assay type: in vivo, Balb/c nude mice harboring LoVo xenografts; settings: for Cmax / Tmax: Balb/c nude, mouse, plasma, ip; for AUC0–∞ in plasma relative to those of Re, Rg1, Rg3 and Ro: after single or multiple SMI administration
Outline: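 Male LoVo-xenograft nude mice (6 weeks old) received 10 mL/kg i.p., either once or daily for 8 days. Blood (~0.1 mL) was drawn from the oculi chorioideae vein into heparin tubes between 5 min and 96 h after the last dose, 5 mice per time point. Plasma was spun at 8000 rpm for 5 min and extracted with methanol. AUC0–∞ and the multiple/single ratio were derived.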

[5] = Constituent ratio of ginsenosides in SMI, plasma, tumor and endothelial cells; assay type: in vivo, Balb/c nude mice harboring LoVo xenografts; settings: 20 min after 15-day SMI treatment
Outline: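 Tissues were sampled 20 min after the last dose of a 15-day i.p. course. Tumors were digested 1 h in DMEM with collagenase I (2 mg/mL) and DNase I (0.1 mg/mL), then strained through 40 μm mesh. CD31+ cells were enriched with PE anti-mouse CD31 and anti-PE magnetic particles, with purity checked by CD45/viability flow cytometry; n = 3. Each ratio = concentration of the constituent / summed eight ginsenosides.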

[6] = assay type: in vivo, Balb/c nude mice harboring LoVo xenografts; settings: 8-day vs single SMI 10 mL/kg/day i.p.
FGF = assay: ELISA of FGF secretion in tumors; assay type: in vivo, Balb/c mice harboring LoVo xenografts; settings: 15 days i.p.; SMI, Rd-H 5 mg/kg, Rb1, Rg1; vs vehicle
Outline: (§2)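 Mice received test compound i.p. for 15 days. Tumors were harvested 20 min after the final dose and homogenized in RIPA buffer. VEGF and FGF were quantified by ELISA kit and normalized to protein content measured by BCA assay. Compared with vehicle.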

VEGF = assay: ELISA of VEGF secretion in tumors; assay type: in vivo, Balb/c mice harboring LoVo xenografts; settings: 15 days i.p.; SMI, Rd-H 5 mg/kg, Rb1, Rg1; vs vehicle
Outline: as §2

Row | Detection in plasma or tumor tissues [3] | Cmax ([4]; 10 mL/kg) | Tmax ([4]; 10 mL/kg) | Cmax ([4]; 10 mL/kg/day) | Tmax ([4]; 10 mL/kg/day) | AUC0–∞ in plasma relative to those of Re, Rg1, Rg3 and Ro [4] | Constituent ratio in TECs [5] | Constituent ratio in plasma [5] | Constituent ratio in tumor tissues [5] | AUC0–∞ ratio Multiple/Single in tumors [6] | Compound | Suppression of tumor growth (LoVo xenografts) | Suppression of tumor growth [1] | Suppression of the increase of mice body weight [2] | Suppression of the secretion of FGF in tumors (FGF) | Reduction of the secretion of VEGF in tumors (VEGF)
1 | – | – | – | – | – | – | – | – | – | – | O=c1[nH]cc(F)c(=O)[nH]1 [5FU, 5-fluorouracil] | 17% | 49.0% | 65% | – | –
2 | neither Rg3 nor CK could be detected | – | – | – | – | – | – | – | – | – | CC(C)=CCC[C@](C)(O[C@@H]1O[C@H](CO)[C@@H](O)[C@H](O)[C@H]1O)[C@H]1CC[C@]2(C)[C@@H]1[C@H](O)C[C@@H]1[C@@]3(C)CC[C@H](O)C(C)(C)[C@@H]3CC[C@]12C [CK, compound K] | – | – | – | – | –
3 | – | 20600 ng/mL | 1 h | 49400 ng/mL | 2 h | more than 20 times | 14.9% | 34.5% | 21.9% | 1.64 | CC(C)=CCC[C@](C)(O[C@@H]1O[C@H](CO[C@@H]2O[C@H](CO)[C@@H](O)[C@H](O)[C@H]2O)[C@@H](O)[C@H](O)[C@H]1O)[C@H]1CC[C@]2(C)[C@@H]1[C@H](O)C[C@@H]1[C@@]3(C)CC[C@H](O[C@@H]4O[C@H](CO)[C@@H](O)[C@H](O)[C@H]4O[C@@H]4O[C@H](CO)[C@@H](O)[C@H](O)[C@H]4O)C(C)(C)[C@@H]3CC[C@]12C [Rb1, ginsenoside Rb1] | – | – | – | 99% | 15%
4 | – | 7800 ng/mL | 4 h | 16900 ng/mL | 2 h | more than 20 times | – | – | – | 5.67 | CC(C)=CCC[C@](C)(O[C@@H]1O[C@H](CO[C@@H]2O[C@@H](CO)[C@H](O)[C@H]2O)[C@@H](O)[C@H](O)[C@H]1O)[C@H]1CC[C@]2(C)[C@@H]1[C@H](O)C[C@@H]1[C@@]3(C)CC[C@H](O[C@@H]4O[C@H](CO)[C@@H](O)[C@H](O)[C@H]4O[C@@H]4O[C@H](CO)[C@@H](O)[C@H](O)[C@H]4O)C(C)(C)[C@@H]3CC[C@]12C [Rc] | – | – | – | – | –
